Compound activity (PubChem BioAssay)
VIM-2 inh: blocks Pseudomonas aeruginosa VIM-2 metallo-beta-lactamase | inhibition, % at 5.6 µM | 290,000 compounds, 0.89% hits | purified VIM-2, nitrocefin hydrolysis, epi-absorbance fluorescence | AID 1527;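 active means inhibition above the mean of all tested compounds plus 3 SD, cutoff set per screening run, cut at about 7.5% in these data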;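 further: red hydrolysis product quenches plate fluorescence so inhibitors raise well fluorescence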
IMP-1 inhibitor: inhibitors of Pseudomonas aeruginosa IMP-1 metallo-beta-lactamase. AID 1556. purified IMP-1, nitrocefin hydrolysis, epi-absorbance fluorescence. 290,000 compounds, 0.45% hits. inhibition, % at 5.6 µM;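 active means inhibition above the mean plus 3 SD of all compounds in the same screening run, cut at about 4.5% in these data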
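Assay system: purified IMP-1; Quantity: IMP-1 0.2 nM before substrate addition; Medium: HEPES buffer pH 7.1 with ZnSO4 and Brij 35; Incubation: 15 min enzyme–compound preincubation, then 25 min nitrocefin reaction, 25 °C; Signal: fluorescence quenching readout, ex 480/em 530 nm; Controls: DMSO with and without IMP-1; Repeats: singlicate testing.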
SUMO Mot1 rescue: blocks SUMOylation pathway, rescuing yeast Mot1-301 growth; S. cerevisiae Mot1-301 growth rescue, ATP luminescence, 38.5C; percent above DMSO median, 100 means doubled; growth rescue, % at 18.8 µM; 320,000 compounds, 1% hits;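 active means every valid replicate shows activation above 250% relative to neutral control wells; inactive means the rest, any valid replicate at or below 250%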
NALP1 inh: inhibitors of NALP1 inflammasome in yeast. S. cerevisiae NALP1/ASC/caspase-1 growth, X-gal OD620, 72 h. inhibition, % at 10 µM. 280,000 compounds, 0.61% hits. AID 2071; in the data active means inhibition mostly above about 24%, no sharp cut-off; inactive means mostly below about 32%
SUMO HTRF inh: blocks human SUMOylation mediated by UBC9 | P63279 | HTRF SUMOylation assay, SAE1/SAE2 + UBC9, in vitro | inhibition, % at 35 µM | 290,000 compounds, 0.36% hits | AID 2006; in the data active means inhibition above about 50%, passing the limit was not always enough
Target sequence (P63279 whole entry, looked up): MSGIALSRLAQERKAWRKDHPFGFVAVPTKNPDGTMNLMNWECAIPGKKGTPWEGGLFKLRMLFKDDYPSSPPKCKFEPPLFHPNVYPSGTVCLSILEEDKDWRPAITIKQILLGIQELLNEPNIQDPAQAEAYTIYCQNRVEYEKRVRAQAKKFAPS
DNA FID counter: displaces DNA intercalator in HCV helicase counter-screen; DNA fluorescent intercalator displacement, fluorescence; inhibition, % at 7.9 µM; 290,000 compounds, 0.17% hits; AID 1845; in the data active means inhibition above about 37%;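 further: higher means more ethidium bromide displaced from hairpin DNA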
Of the large screens only hits and unclear results are named; the others gave an inactive call; ! = repeats disagree. Hits are enriched below; roughly 2.9% of the tested compounds scored in any of these assays.

COc1ccc(CN(C)C(=O)c2cc(S(=O)(=O)N3CCOCC3)ccc2N2CCCC2)cc1	none (no result: VIM-2 inh, IMP-1 inhibitor, NALP1 inh, SUMO HTRF inh, DNA FID counter)
C[C@@H](C(=O)NCc1c(F)cccc1Cl)N1C(=O)N2CCc3c([nH]c4ccccc34)[C@@]2(C)C1=O	none
Cc1ccc2nc(SCC(=O)Nc3cccnc3Cl)[nH]c2c1	none (no result: VIM-2 inh, IMP-1 inhibitor, NALP1 inh, SUMO HTRF inh, DNA FID counter)
CNC(=O)c1ccccc1-c1cn(C)c2ccccc2c1=O	none
CCOc1ccc2[nH]c(=O)c(CN(Cc3nnnn3Cc3ccco3)C3CCCCC3)cc2c1	none
CC(C)(C)C1CCC(=NNC(=O)c2ccccc2-n2cccc2)CC1 (centres undefined)	none
CCCCN(CC)CCNC(=S)Nc1ccc2nc(N3CCN(C)CC3)cc(C)c2c1	DNA FID counter 43
Cc1ccc(/C=C(\C#N)C(=O)NCCN2CCOCC2)cc1	NALP1 inh 20.8
Cc1oc2c(cc(NS(=O)(=O)c3ccc(C(C)C)cc3)c3ccccc32)c1C(=O)O	IMP-1 inhibitor 8.9
O=C(Cn1c(=O)oc2ccccc21)Nc1ccccc1Cl	none
COc1cc(C)c(Cl)cc1S(=O)(=O)N1CCSC1	none
COc1ccc2[nH]c3c(C)c4ccncc4c(C)c3c2c1	NALP1 inh 55.3, DNA FID counter 77.1
O=C1CCC/C(=N/Nc2ccc(Cl)cc2)C1	none
CN(C)CCC1c2ccc(Cl)cc2CCc2cccnc21 (stereo not drawn) (tested in a mixture with another compound)	NALP1 inh 40
COc1ccc(S(=O)(=O)Nc2ccc(NC(C)=O)cc2)cc1Cl	none
CCOC(=O)NC(c1cccc(Cl)c1)C1CCCCCC1=O (centres undefined)	NALP1 inh 43.3
CN1C(=O)c2cccc3c(S(=O)(=O)Nc4ccccn4)ccc1c23	SUMO Mot1 rescue 280.1
Cc1nnc2c3ccccc3c(-c3ccc(O)cc3)nn12	VIM-2 inh 10
COCCn1c(SCc2nc3sc(C(=O)OC)c(C)c3c(=O)[nH]2)nc2ccccc21	none
COc1ccc2c(CC(=O)Nc3ccccc3N3CCOCC3)coc2c1	none
COc1ccc(/C=N/N2CCN(c3ccc(Cl)cc3)CC2)cc1O	none
COC(=O)C1CC23C=CCN4CCC5(c6ccccc6NC15C2C)C43 (centres undefined)	NALP1 inh 37
CSc1nc(NCC(C)C)c2c3c(sc2n1)CN(C)CC3	VIM-2 inh 8.4
CCOc1ccc(C2C(C#N)=C(N)Oc3nc[nH]c(=O)c32)cc1OC (centres undefined)	SUMO Mot1 rescue 334
COc1ccccc1C(=O)NCC(=O)NCCCN1CCOCC1	none (no result: VIM-2 inh, IMP-1 inhibitor, NALP1 inh, SUMO HTRF inh, DNA FID counter)
Cc1occc1C(=O)Nc1ccccc1C#N	none
CCCCCN(C(=O)CCC(=O)OC(C)C(=O)Nc1cccc(C#N)c1)c1c(N)n(CCCC)c(=O)[nH]c1=O (centres undefined)	SUMO Mot1 rescue 303.2 (no result: VIM-2 inh, IMP-1 inhibitor, NALP1 inh, SUMO HTRF inh, DNA FID counter)
CC(C)CCNC(=O)CCC(=O)NNc1nc2ccccc2c2nc(-c3ccccc3)nn12	none
O=C(NCCCn1ccnc1)C(=O)NCC1OCCN1S(=O)(=O)c1ccccc1 (centres undefined)	IMP-1 inhibitor 13
CCOC(=O)c1cnc2c(Cl)cccc2c1NCCN1CCOCC1	none
C#CCNc1cc(C)nc2ncnn12	none
O=C(CS(=O)c1ccc(F)cc1)Nc1ccccc1Cl (centres undefined)	SUMO Mot1 rescue active
Cc1cc(C)cc(N(C(=O)CCC(=O)Nc2ccccn2)C(C(=O)NC(C)C)c2ccc(O)cc2)c1 (centres undefined)	none
Cc1ccc(-c2noc(-c3cc(C(C)(C)C)nn3Cc3ccccc3)n2)cc1	none
Cc1cccc(C)c1-n1nnnc1C(C)(C)N1CCN(N=O)CC1	NALP1 inh 37
CCc1ccc(S(=O)(=O)Nc2cc(SCC(=O)O)c(O)c3ccccc23)cc1	SUMO HTRF inh 101
CN(CC(=O)NCc1ccccc1Cl)CC(=O)Nc1cccc(F)c1	none
O=C(NCCN1CCOCC1)c1noc2c1CCc1ccccc1-2	NALP1 inh 23.0
O=C1C2CCCN2C(c2ccccc2)N1c1cccc(Cl)c1 (centres undefined)	none
COC(=O)COc1ccc2oc(=O)cc(-c3cc4cccc(OC)c4o3)c2c1	IMP-1 inhibitor 9.7
COc1cc(OC)c(OC)cc1C#N	SUMO Mot1 rescue 689.2
